Published values pooled from the literature.
Each line is one published result; the experiments were not run side by side.
Target: Mitogen-activated protein kinase kinase kinase 14 (MAP3K14, Homo sapiens, UniProt Q99558)

Compound	effect on	action	technique	concentration	endpoint	value
N#CCCc1ccc2c(c1)-c1[nH]c3ccc([N+](=O)[O-])cc3c1CC(=O)N2	cell-free assay	–	–	0.5 µM	remaining signal	161%
C[C@@H]1CCN(c2nccc(-c3cnn4ncccc34)n2)C1	binding	–	competition with immobilised ligand	1 µM	remaining binding	72%
CCCOc1ccc([C@H]2[C@H](C(=O)O)[C@@H](c3ccc4c(c3)OCO4)CN2CC(=O)Nc2c(CC)cccc2CC)cc1	cell-free assay	–	competition with immobilised ligand	1 µM	remaining binding	85%
CC(C)(C)c1nc2c(s1)c1nc(N)ncc1c1ccc(NS(=O)(=O)c3c(F)cccc3F)c(F)c12	enzyme activity	inhibitor	radiometric	1 µM	remaining activity	104%
Nc1ncnc2occ(-c3ccc(NC(=O)Nc4cc(C(F)(F)F)ccc4F)cc3)c12	cell-free assay	inhibitor	–	20 µM	remaining signal	93%
C[C@@H](c1cccc(C#N)c1)n1cc(Cl)cc(C(N)=O)c1=N	cell-free assay	–	competition with immobilised ligand	1 µM	remaining binding	93%
CC(C)(C)c1nc(-c2cccc(NS(=O)(=O)c3c(F)cccc3F)c2F)c(-c2ccnc(N)n2)s1	enzyme activity	inhibitor	radiometric	1 µM	remaining activity	100%
CC(C)(O)[C@H]1CC[C@H](Nc2ccc3ncc(-c4cccc(C(F)(F)F)c4)n3n2)CC1	enzyme activity	inhibitor	–	1 µM	remaining activity	114%
